The subject of test [1] is Liver microsomes. The experiment in a line: Inhibition of all-trans retinoic acid metabolism in rat liver microsomes. In kind it is functional, Microsome. In outline:
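Rat liver microsomes incubated with [11,12-3H]-atRA (diluted in unlabeled atRA), inhibitor in acetonitrile, NADPH and 50 mM phosphate buffer pH 7.4, duplicate tubes, 30 min at 37 °C with shaking. Extract evaporated and metabolites resolved by C18 radio-HPLC (acetonitrile/1% ammonium acetate/acetic acid 75:25:0.1). IC50 is the average of two experiments.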

The target of test [2] is T1, Cytochrome P450 26A1 (Homo sapiens, UniProt O43174).
T1 sequence (O43174 whole entry): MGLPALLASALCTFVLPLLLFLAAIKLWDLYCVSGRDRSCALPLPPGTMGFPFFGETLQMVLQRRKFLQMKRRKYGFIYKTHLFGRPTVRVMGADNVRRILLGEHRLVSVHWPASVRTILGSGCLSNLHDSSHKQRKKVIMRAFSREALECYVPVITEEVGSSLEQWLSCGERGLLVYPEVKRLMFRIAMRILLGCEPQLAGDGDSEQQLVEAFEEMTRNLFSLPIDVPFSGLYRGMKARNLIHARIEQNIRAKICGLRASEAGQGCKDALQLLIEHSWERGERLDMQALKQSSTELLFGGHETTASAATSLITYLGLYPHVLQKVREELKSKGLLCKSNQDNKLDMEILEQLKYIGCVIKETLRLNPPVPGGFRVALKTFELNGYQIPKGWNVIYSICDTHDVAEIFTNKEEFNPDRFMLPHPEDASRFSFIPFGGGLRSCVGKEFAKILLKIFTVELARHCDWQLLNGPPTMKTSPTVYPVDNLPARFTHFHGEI
The experiment in a line: Inhibition of CYP26A1 in human MCF7 cells assessed as all-trans retinoic acid metabolism. Type of test: ADME, cell-based. In short, it runs like this: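 Seeded 2.5 × 10^5 per well and allowed 24 h to adhere, then washed with PBS. Fresh medium with inhibitor in acetonitrile plus atRA (final 1 × 10^-7 M, 0.1 μCi [3H]-atRA), 9 h at 37 °C in the dark, duplicate. Stopped with 1% acetic acid. Metabolites separated by radio-HPLC on C18. IC50 is the average of two experiments.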

Active and inactive are the calls of the source. No cut-off for these calls is given here.

As to `COc1ccc2c(c1)CCC(Cc1ccccc1C)C2=O` (configuration not stated), the IC50 in test [1] worked out at 1.8 µM; in test [2], 20 µM.

Consider `Clc1cccc(C(c2ccc3[nH]cnc3c2)n2ccnc2)c1` (configuration not stated), for which the outcome in test [1] (Microsome) was Active.

For `O=C1c2ccc(O)cc2CCC1Cc1ccccc1-c1ccccc1` (configuration not stated), the IC50 turned out to be 0.5 µM in test [1] and 10 µM in test [2].

Consider `O=C1/C(=C/c2ccccc2Br)CCc2cc(O)ccc21`, for which the IC50 in test [1] is 2.4 µM; in test [2], 20 µM.

For `COc1ccc2c(c1)CCC(Cc1ccc(O)cc1)C2=O` (configuration not stated), the IC50 in test [1] is 0.4 µM; in test [2], 5 µM.

`CC(=O)N1CCN(c2ccc(OCC3COC(Cn4ccnc4)(c4ccc(Cl)cc4Cl)O3)cc2)CC1` (configuration not stated) [KETOCONAZOLE] displayed an IC50 in test [1] of 18 µM.

With `CN(C)c1ccc(/C=C2\CCc3cc(O)ccc3C2=O)cc1`, the IC50 is more than 20 µM in test [1] and 50 µM in test [2].

In the case of `COc1ccc2c(c1)CC/C(=C\c1ccccc1Br)C2=O`, the IC50 was more than 20 µM in test [1] and 9 µM in test [2].

Turning to `O=C1/C(=C/c2ccccc2-c2ccccc2)CCc2cc(O)ccc21`, the IC50 in test [1] is more than 20 µM; in test [2] it was 20 µM.

With `COc1ccc2c(c1)CC/C(=C\c1cc(C(F)(F)F)ccc1C(F)(F)F)C2=O`, the IC50 in test [1] was more than 20 µM; in test [2], 50 µM.

Turning to `COc1ccc2c(c1)CCC(Cc1cc(C(F)(F)F)ccc1C(F)(F)F)C2=O` (configuration not stated), the IC50 in test [1] came out at 18 µM; in test [2], 50 µM.

Turning to `CN(C)c1ccc(CC2CCc3cc(O)ccc3C2=O)cc1` (configuration not stated), the half-inhibitory concentration (IC50) was 1.2 µM in test [1] and 25 µM in test [2].

Turning to `O=C1c2ccc(O)cc2CCC1Cc1ccc(O)cc1` (configuration not stated), the IC50 in test [1] was found to be 1.5 µM; in test [2] it was 20 µM.

In the case of `CCC(CC)[C@H](c1ccc(Nc2nc3ccccc3s2)cc1)n1cncn1`, the half-maximal inhibitory concentration (IC50) in test [1] stood at 9 µM; in test [2], 0.005 µM.

Turning to `COc1ccc2c(c1)CC/C(=C\c1ccc(O)cc1)C2=O`, the concentration for half-maximal inhibition (IC50) in test [1] was more than 20 µM; in test [2], 7 µM.

Take `COc1ccc2c(c1)CC/C(=C\c1ccccc1C)C2=O`: the IC50 in test [1] was more than 20 µM; in test [2], 20 µM.

For the molecule `O=C1/C(=C/c2ccc(O)cc2)CCc2cc(O)ccc21`, the IC50 in test [1] was more than 20 µM; in test [2], 9 µM.

With `O=C1c2ccc(O)cc2CCC1Cc1ccc(-c2ccccc2)cc1` (configuration not stated), the figures for the IC50 in test [1] and in test [2] were 0.8 µM and 10 µM, respectively.

For the molecule `COc1ccc2c(c1)CCC(Cc1ccc(O)cc1)C2` (configuration not stated), the IC50 worked out at 2.2 µM in test [1] and 25 µM in test [2].

Turning to `O=C1/C(=C/c2ccc(-c3ccccc3)cc2)CCc2cc(O)ccc21`, the concentration for half-maximal inhibition (IC50) in test [1] was more than 20 µM; in test [2], 50 µM.

Consider `Nc1ccc(CC2CCc3cc(O)ccc3C2=O)cc1` (single isomer, unassigned; (+)), for which the IC50 in test [1] was 17.6 µM; in test [2], 43 µM.

Turning to `Nc1ccc(CC2CCc3cc(O)ccc3C2=O)cc1` (single isomer, unassigned; (-)), the IC50 in test [1] is 10.2 µM; in test [2], 39 µM.

In general, IC50 refers to the concentration needed to halve the response being measured.
